Data taken from publication PMC3076580 (Investigational New Drugs, 2010).

Tests used:
[1] = target: purified deoxycytidine deaminase (dCDA) (Homo sapiens, UniProt P32320); assay: Deoxycytidine deaminase activity; format: biochemical; conditions: 37°C; for deamination as substrate of dCDA: 500 μM substrate, no inhibitor
Method in brief: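 Purified dCDA (source not stated) run at 37°C with 500 μM dCyd or gemcitabine as substrate and 500 μM competing compound. Every run included a blank (no substrate or inhibitor) and a substrate-only control. Stopped after 15 or 25 min with 40% w/v TCA, then neutralised with trioctylamine/trichlorotrifluoroethane […]. Substrates and the deoxyuridine or difluorodeoxyuridine products measured by reversed-phase HPLC. Unpaired t-test.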

[2] = system: MA-11 breast cancer xenograft; assay: Xenograft testing, ip; format: in vivo, nude mice; conditions: MA-11, ip at MTD
Method in brief: (§1)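 Female BALB/c nude mice anaesthetised with propanidid 5 mg/10 g ip. Tumour fragments (~2 mm cubes) implanted sc in each flank. Treatment started at minimum diameter 4 mm (32 mm3): liposomal test compound or gemcitabine ip q3dx5 at MTD. RTV = Vx/V0 ×100, group median. T/C = treated/control RTV ×100; SGD counts doubling times gained. Deaths within 2 weeks after the last dose counted as toxic. Mann–Whitney U, p<0.05.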

[3] = system: AG6000 cells (gemcitabine resistant A2780 variant, dCK deficient); assay: Growth inhibition, SRB assay, 72 h exposure; format: cell-based; conditions: Homo sapiens, AG6000, 72 h
Method in brief: (§2)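 Monolayer cells seeded on day 1 at 6,000 (A2780), 18,000 (AG6000) or 8,000 (C26-G) cells/well. Drug dilutions added on day 2, final 2.10−10 to […], from a 20 mM DMSO stock (DMSO ≤1%). After 72 h, fixed with ice-cold TCA for 60 min and stained with sulforhodamine B. Relative growth taken from OD versus control wells. IC50 interpolated from straight-line curves.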

L1210/L5 cells = assay: Growth inhibition, cell counting, 72 h exposure; format: cell-based, murine; conditions: Mus musculus, L1210, 72 h
Method in brief: (§3)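 Suspension cells in RPMI-1640 with 10% FCS. L5/L4A6 medium had 60 μM 2-mercaptoethanol and 250 ng/ml gentamicin; BCLO had 3.2 mM glutamine and gentamicin; Bara-C had 5% FCS plus 5% rat serum. Seeding: 50,000 (L5), 100,000 (L4A6), 150,000 (BCLO) or 175,000 (Bara-C) cells/well. Drug (final 2.10−10 to 10−3 M) added at plating; counted at 72 h. IC50 interpolated against 0%/100% controls.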

[4] = system: TAX II-1 malignant fibrous histiocytoma xenograft; assay: Xenograft testing, ip; format: in vivo, nude mice; conditions: TAX II-1, ip at MTD
Method in brief: as §1

[5] = system: PANC-1 pancreatic cancer xenograft; assay: Xenograft testing, ip; format: in vivo, nude mice; conditions: PANC-1, ip every third day for five doses at MTD
Method in brief: as §1

[6] = system: H-146 small cell lung cancer xenograft; assay: Xenograft testing, ip; format: in vivo, nude mice; conditions: H-146, ip at MTD
Method in brief: as §1

[7] = system: L4A6 cells (cytarabine resistant L1210 variant); assay: Growth inhibition, cell counting, 72 h exposure; format: cell-based, murine; conditions: Mus musculus, L1210, 72 h
Method in brief: as §3

MOLT4/C8 cells = assay: Growth inhibition with or without nucleoside transport inhibitors; format: cell-based; conditions: Homo sapiens
Method in brief: (§4)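 Cells grown in suspension in RPMI-1640-based medium and plated at 2.5.105 cells/ml. NBMPR (100 μM) or dipyridamole (4 μg/ml) was present or absent, with serial dilutions of test compound or gemcitabine. Cells counted after 72 h. Growth set relative to plated cells (0%) and untreated 72 h cells (100%). IC50 read from a straight-line interpolated curve.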

[8] = system: human colon cancer xenograft Co6044; assay: Xenograft testing, oral; format: in vivo, nude mice
[9] = system: MiaPaCa-2 pancreatic cancer xenograft; assay: Xenograft testing, ip; format: in vivo, nude mice; conditions: MiaPaCa-2, ip every third day for five doses at MTD
Method in brief: as §1

[10] = system: THX malignant melanoma xenograft; assay: Xenograft testing, ip; format: in vivo, nude mice; conditions: ip every third day for five doses at MTD
Method in brief: as §1

A2780 cells = assay: Growth inhibition, SRB assay, 72 h exposure; format: cell-based; conditions: Homo sapiens, A2780, 72 h
Method in brief: as §2

LOX cells = assay: Growth inhibition with or without nucleoside transport inhibitors; format: cell-based; conditions: Homo sapiens
Method in brief: as §4

[11] = system: C26-G cells (gemcitabine resistant); assay: Growth inhibition, SRB assay, 72 h exposure; format: cell-based, murine; conditions: Mus musculus
Method in brief: as §2

MOLT4 cells = assay: Growth inhibition with or without nucleoside transport inhibitors; format: cell-based, human; conditions: for IC50: Homo sapiens
Method in brief: as §4

THX cells = assay: as above; format: cell-based, human; conditions: for IC50: Homo sapiens
Method in brief: as §4

C26-A cells = assay: Growth inhibition, SRB assay, 72 h exposure; format: cell-based, murine; conditions: Mus musculus
[12] = Co6044, oral, days 1, 4 and 7, 20 mg/kg
[13] = Co6044, oral, days 1, 4 and 7, 40 mg/kg

purified deoxycytidine deaminase (dCDA), sequence (P32320 whole entry): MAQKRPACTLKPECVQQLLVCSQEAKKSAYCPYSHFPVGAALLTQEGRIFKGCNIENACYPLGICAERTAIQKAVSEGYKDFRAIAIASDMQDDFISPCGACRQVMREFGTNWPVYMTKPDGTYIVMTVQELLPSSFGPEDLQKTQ

Nc1ccn([C@H]2C[C@H](O)[C@@H](CO)O2)c(=O)n1 [dCyd, deoxycytidine]
deamination as substrate of dCDA [1]: 312 pmol/hr/μl enzyme

Nc1ccn([C@@H]2O[C@H](CO)[C@@H](O)C2(F)F)c(=O)n1 [gemcitabine, 2′,2′-difluorodeoxycytidine]
antitumor activity (in words) [2]: some activity
IC50 [3]: 185000 ± 108000 nM
IC50 (L1210/L5 cells): 1.9 ± 0.6 nM
antitumor activity (in words) [4]: inactive
Deaths [5]: 4/9
antitumor activity (in words) [6]: not active
dFdU formed when dCyd and gemcitabine were added simultaneously ([1]; 500 μM each): 1,127 pmol/hr/μl enzyme
deamination as substrate of dCDA [1]: 624 pmol/hr/μl enzyme
IC50 [7]: 8800 ± 3600 nM
IC50 (MOLT4/C8 cells; Molt4/C8, MOLT4/C8, +Dipyridamole 4 μg/ml): 7620 ± 590 nM
IC50 (MOLT4/C8 cells; Molt4/C8, MOLT4/C8, +NBMPR 100 μM): 8310 ± 1200 nM
IC50 (MOLT4/C8 cells; Molt4/C8, MOLT4/C8, no transport inhibitor): 460 ± 120 nM
Deaths [8, 12]: 0/7
Weight loss (%) [8, 12]: 0%
Deaths [8, 13]: 5/7
Maximal T/C (%) [8, 13]: 8%
Weight loss (%) [8, 13]: 1%
toxicity (in words) ([8]; Co6044 bearing mice, oral, at similar doses as the ip administration): very toxic
Deaths [9]: 7/7
SGD [10]: > 6.25
IC50 (A2780 cells): 1.5 ± 0.6 nM
IC50 (LOX cells; +Dipyridamole 4 μg/ml): 610 ± 220 nM
IC50 (LOX cells; +NBMPR 100 μM): 1150 ± 60 nM
IC50 (LOX cells; no transport inhibitor): 4.7 ± 1 nM
IC50 [11]: 20 ± 10 nM
IC50 (MOLT4 cells; MOLT-4, MOLT4, +Dipyridamole 4 μg/ml): 610 ± 260 nM
IC50 (MOLT4 cells; MOLT-4, MOLT4, +NBMPR 100 μM): 820 ± 250 nM
IC50 (MOLT4 cells; MOLT-4, MOLT4, no transport inhibitor): 3 ± 3.3 nM
decrease in sensitivity by dipyridamole (MOLT4 cells; MOLT4, 4 μg/ml dipyridamole): 203 fold
decrease in sensitivity by NBMPR (MOLT4 cells; MOLT4, 100 μM NBMPR): 273 fold
decrease in sensitivity by dipyridamole (THX cells; 4 μg/ml dipyridamole): 115 fold
decrease in sensitivity by NBMPR (THX cells; 100 μM NBMPR): 55 fold
IC50 (THX cells; +Dipyridamole 4 μg/ml): 310 ± 130 nM
IC50 (THX cells; +NBMPR 100 μM): 150 ± 50 nM
IC50 (THX cells; no transport inhibitor): 2.7 ± 0.7 nM
IC50 (C26-A cells): 16 ± 4 nM
